From ChEMBL document CHEMBL4251661, “Capsicodendrin from Cinnamosma fragrans Exhibits Antiproliferative and Cytotoxic Activity in Human Leukemia Cells: Modulation by Glutathione” (J Nat Prod, 2018)
The source made the active and inactive calls. The calls are words filed in the database; no cut-off is given here.

Tests used:
[1] = Drug level in DMSO-d6 treated with capsicodendrin at 2 mg measured after 1 hr by 1H-NMR spectra analysis; format: physicochemical
HL-60 [2] = assay: Growth inhibition of human HL60 cells after 72 hrs by Beckman coulter counting method; format: functional, cell-based; conditions: HL-60, 72 h
Method in brief: (§1)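 HL-60 cells in complete RPMI, preincubated 40 h with or without BSO 50 μM, then seeded at 100 000 cells/mL. Treated with CPCD (0.1, 0.2, 0.5 μM) or DMSO (1%) for 72 h at 37 °C, 5% CO2. Cells counted on a Coulter counter; IC50 taken from growth curves. Mean ± SEM of 3–4 separate-day experiments.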

HL-60 [3] = assay: Growth inhibition of human HL60 cells after 72 hrs in presence of GSH synthesis inhibitor buthionine sulfoximine by Beckman coulter counting method; format: functional, cell-based; conditions: HL-60, 72 h; method in brief: as §1
HL-60 [4] = assay: Induction of DNA damage in human HL60 cells assessed as increase in DNA strand breaks at 2 to 5 uM after 1 hr in presence of GSH synthesis inhibitor buthionine sulfoximine by SYBR green dye based comet assay; format: functional, cell-based
Method in brief: (§2)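 HL-60 cells (100 000 cells/mL), ±BSO 50 μM for 40 h, moved into HEPES/glucose/salt buffer pH 7.4. Treated 1 h at 37 °C with CPCD 0.5–5 μM or 0.2% DMSO. Cells embedded in low-melt agarose, lysed, held at pH 13, then electrophoresed 30 min at 21 V/cm. SYBR Gold staining; Olive tail moment scored from ≥100 cells. Mean ± SEM of 5 runs.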

HL-60 [5] = assay: Induction of reactive oxygen species generation in human HL60 cells at 1 to 5 uM measured at 2 mins interval for 1 hr by DCFH-DA staining-based fluorescence assay; format: functional, cell-based
Method in brief: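 HL-60 cells (1 × 10^6/mL) loaded with DCFH-DA 2 μM in HEPES buffer for 30 min at 37 °C, washed, then treated with vehicle, CPCD 1–5 μM or H2O2 25 μM. Fluorescence read every 2 min up to 1 h, in triplicate wells. Rate expressed as fluorescence units per min.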

HL-60 [6] = assay: Induction of DNA damage in human HL60 cells assessed as increase in DNA strand breaks at 0.5 to 5 uM after 1 hr by SYBR green dye based comet assay; format: functional, cell-based; method in brief: as §2
[7] = Displacement of ThioGlo4 from glutathione measured after 8 hrs by fluorescence assay; conditions: read-out: Kd(app)
Method in brief: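 GSH (5 μM) incubated with CPCD 0.5–100 μM in 1× PBS for 8 h at 37 °C. ThioGlo IV (10 μM) added to diluted aliquots; unreacted GSH quantified by fluorescence, excitation 400 nm, emission 465 nm.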

HL-60 [8] = assay: Induction of apoptosis in human HL60 cells assessed as change in morphology at 0.2 to 0.5 uM after 48 hrs in presence of GSH synthesis inhibitor buthionine sulfoximine by […]; format: functional, cell-based
Method in brief: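 HL-60 cells seeded at 100 000 cells/mL; for line 11, first held 40 h ± BSO 50 μM. Exposed to CPCD 0.1–0.5 μM or 0.1% DMSO for 48 h or 48 and 72 h. Washed pellets stained 20 min in the dark at room temperature with Hoechst 33342 (0.013 mg/mL). Fluorescence microscopy; 100–200 cells scored for apoptotic nuclear morphology.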

HL-60 [9] = assay: Cytotoxicity against human HL60 cells assessed as cell death at 0.2 to 0.5 uM after 48 hrs in presence of GSH synthesis inhibitor buthionine sulfoximine by trypan blue dye exclusion method; format: functional, cell-based
Method in brief: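 HL-60 cells (RPMI-1640 + 15% FBS, 37 °C, 5% CO2) seeded at 100 000 cells/mL. For line 1, cells were first held 40 h ± BSO 50 μM. They were then exposed to CPCD 0.1–0.5 μM or DMSO for 48 h or 48 and 72 h. Cells were mixed 1:1 with trypan blue and % blue-positive cells counted on a hemocytometer. Mean ± SEM of 3–9 separate-day runs.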

HL-60 [10] = assay: Growth inhibition of human HL60 cells at 0.2 to 0.5 uM after 48 hrs in presence of GSH synthesis inhibitor buthionine sulfoximine by Beckman coulter counting method; format: functional, cell-based
K562 [11] = assay: Growth inhibition of human K562 cells after 72 hrs in presence of GSH synthesis inhibitor buthionine sulfoximine by Beckman coulter counting method; format: functional, cell-based; conditions: K562, 72 h
Method in brief: (§3)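 K562 cells in DMEM + 10% FBS, preincubated 40 h with or without BSO 50 μM, then seeded at 100 000 cells/mL. Exposed to CPCD or DMSO at 37 °C, 5% CO2; growth assessed after 48 h per figure legend (72 h per methods). Cell number read on a Coulter counter; IC50 calculated from growth curves. Mean ± SEM of 3–4 separate-day runs.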

K562 [12] = assay: Growth inhibition of human K562 cells after 72 hrs by Beckman coulter counting method; format: functional, cell-based; conditions: K562, 72 h; method in brief: as §3

Drug metabolism [1]	SMILES	IC50 (HL-60 [2]) [nM]	IC50 (HL-60 [3]) [nM]	Activity (HL-60 [4])	Activity (HL-60 [5])	Activity (HL-60 [6])	Kd [7] [nM]	Activity (HL-60 [8])	Activity (HL-60 [9])	growth inhibition (GI) (HL-60 [10])	IC50 (K562 [11]) [nM]	IC50 (K562 [12]) [nM]
Metabolite_Detected	CC(=O)O[C@@H]1C=C(C=O)[C@](O)(C=O)[C@@]2(C)CCCC(C)(C)[C@H]12 [CINNAMODIAL]											
	CC(=O)O[C@@H]1C=C([C@H]2O[C@@H]3OC(O)C4=C[C@@H](OC(C)=O)[C@H]5C(C)(C)CCC[C@]5(C)[C@]43O2)[C@](O)(C=O)[C@@]2(C)CCCC(C)(C)[C@H]12 (some centres not stated)	200 to 270	70 to 90	Active	inactive	Active	7200	Active	Active	Active	180 to 210	360 to 480
